Screens (PubChem BioAssay)
In the library only some 1.9% were active in any assay of this set; here they are far more common.
PG9 binder – PG9 antibody binding by small molecule; TR-FRET gp120-PG9 antibody binding; inhibition, % at 6.7 µM; 360,000 compounds, 0.43% hits; in the data active = inhibition above about 8.5%
NR2E3 ag-1 – human photoreceptor-specific nuclear receptor agonism; Q9Y5X4; CHO-S Gal4-NCOR/VP16-NR2E3 two-hybrid, luciferase; inhibition of corepressor binding, % at 3.98 µM; 360,000 compounds, 0.35% hits;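 active = inhibition above the mean of all tested compounds plus 3 SD, cut at about 70% in these data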;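 also: 0% = DMSO with NR2E3 transfected cells and 100% = cells lacking NR2E3 construct; higher means lower luciferase signal from less NR2E3 corepressor binding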
Target sequence (Q9Y5X4 whole entry, looked up, the tested form may be a part): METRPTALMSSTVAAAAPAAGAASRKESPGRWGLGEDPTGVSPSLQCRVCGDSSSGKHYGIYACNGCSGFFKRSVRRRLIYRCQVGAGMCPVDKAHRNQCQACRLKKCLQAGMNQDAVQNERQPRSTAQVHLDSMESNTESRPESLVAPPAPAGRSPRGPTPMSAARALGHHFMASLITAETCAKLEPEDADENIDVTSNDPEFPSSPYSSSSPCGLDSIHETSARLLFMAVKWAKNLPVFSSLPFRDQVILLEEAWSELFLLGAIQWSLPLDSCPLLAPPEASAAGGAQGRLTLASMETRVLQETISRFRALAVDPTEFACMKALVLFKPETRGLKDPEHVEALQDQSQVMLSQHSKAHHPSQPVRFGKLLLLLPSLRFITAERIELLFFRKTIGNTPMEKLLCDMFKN
Rev-erbA mod – Rev-erb alpha (human) modulation; Rev-erbα–FITC-DNA binding, fluorescence polarization, 90 min; 370,000 compounds, 0.79% hits; activity, % at 10 µM;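 active = activity above about 14%, limit read from the data; passing the limit was not always enough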;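 also: 0% = DMSO wells with 35 nM protein and 100% = DMSO wells with 750 nM protein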
NR2E3 ag-2 – NR2E3 (human) agonism; GST-NR2E3/biotin-RetCOR TR-FRET, 1536-well; inhibition of corepressor binding, % at 4.78 µM; 320,000 compounds, 0.12% hits; AID 2300;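 active = percent inhibition above the cutoff of mean plus 3 SD of all tested compounds, set per screening campaign, cut at about 20% in these data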;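 also: 0% = DMSO wells and 100% = biotin wells as full block of FRET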
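Material: NR2E3–RetCOR corepressor complex | Quantity: 1.35 nM GST-tagged NR2E3 final | Schedule: 5 h at 4 °C | Replication: Singlicate compound wells | Reagent: RetCOR corepressor, biotinylated, 7 nM | Controls: Biotin wells as high control, 0.6% DMSO wells as low control | Signal: TR-FRET, Eu(K)-anti-GST donor, streptavidin-D2 acceptor, ex 340, em 617/671 nm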
SKN-1 inh – blocks SKN-1 activity in C. elegans. C. elegans VP596 Pgst-4::GFP/RFP ratio, acrylamide-induced, 24 h. inhibition, % at 21.8 µM. 360,000 compounds, 0.49% hits. AID 624304;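 active = interference check ratio from 0.5 to 1.5 plus GFP to RFP signal ratio inhibition reaching or exceeding a fixed threshold, cut at about 30% in these data, passing the limit was not always enough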
MT1-MMP act inh – blocks activation of human MT1-MMP; P50281; HT1080 RFP-PRO-GFP cells, GFP/RFP ratio fluorescence, overnight; percent of plate control window, DMSO zero; GFP/RFP ratio change, % at 20 µM; 360,000 compounds, 0.061% hits;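 active = GFP/RFP ratio change of at least 30% with cell ATP level not reduced by more than half and red fluorescence within 50% of control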
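Compound: 20 µM single dose, 1% DMSO / System: HT1080 RFP-PRO-GFP cells / Controls: DMSO and RFP-L50D-GFP cell wells / Read-out basis: GFP/RFP fluorescence ratio / Schedule: overnight compound exposure at 37 °C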
PG9 binder conf – confirmation of small molecules binding HIV-1 gp120 antibody PG9. inhibition, % at 6.7 µM. TR-FRET PG9 antibody binding, biochemical. shares compounds with PG9 binder. 1,500 compounds, 90% hits. AID 651571; in the data active = inhibition above about 9%
PGV04 counter – counter-screen for PG9 binders: binding control antibody PGV04; 1,500 compounds, 95% hits; inhibition, % at 6.7 µM; AID 651604; TR-FRET PGV04 antibody-gp120 binding, biochemical; shares compounds with PG9 binder; in the data active = inhibition above about 9.5%
PG9 bind DR – PG9 antibody binding, dose response | AID 651848 | shares compounds with PG9 binder | TR-FRET PG9 antibody-gp120 binding inhibition | 95 tested, under 10 active | IC50, µM; in the data active = IC50 below about 10 µM
PGV04 binding DR – PGV04 binding, dose response counter-screen; TR-FRET binding to control antibody PGV04; 95 compounds, 20% hits; IC50, µM; shares compounds with PG9 binder
PG126 DR counter – binds control antibody PG126 in PG9 counter-screen. 95 compounds, 20% hits. TR-FRET binding to antibody PG126, counterscreen. shares compounds with PG9 binder. IC50, µM
Active calls of the source: *; i = inactive; . = not tested or not shown. Rule as the data show it, unless noted: active = IC50 below about 9 µM; inactive = the rest.

SMILES	PG9 binder	NR2E3 ag-1	Rev-erbA mod	NR2E3 ag-2	SKN-1 inh	MT1-MMP act inh	PG9 binder conf	PGV04 counter	others
COc1cccc(OCc2nn3c(=O)c(-c4ccccc4)nnc3s2)c1	12*	-33	18	.	-4	1	19*	35*
CCOc1cc(C2C(C#N)=C(N)SC(N)=C2C#N)ccc1OCCN1CCOCC1	13*	13	5	4	-4	-9	15*	21*
CCc1c(C)nc2ccc(Br)cc2c1Cl	9.3*	-26	4	0	-6	-5	24*	26*
CCc1nnc(NC(=O)c2ccc(-c3cc(C(F)(F)F)ccc3Cl)o2)s1	-1	5	10	5	11	-2	.	.
CCOCCCn1c(SCC(=O)Nc2ccc(OC)cc2)nc2ccccc2c1=O	48*	-13	4	2	8	-2	48*	55*
CCN(CCCNC(=O)CCn1c(=S)[nH]c2cc3c(cc2c1=O)OCO3)c1cccc(C)c1	10*	13	-1	3	16	-3	12*	14*
COc1ccc(-c2csc(NC(=O)c3ccccc3F)n2)cc1	-1	-97	5	-1	10	1	.	.
Clc1ccc(CN2CCCCCC2)cc1	-3	14	1	-3	-3	-1	.	.
C[C@@H]1CCCCO[C@@H](CN(C)C(=O)NC2CCCCC2)[C@@H](C)CN([C@H](C)CO)C(=O)c2cc(N(C)C)ccc2O1	-1	.	-5	.	.	.	.	.
CCN1C(=O)C2(C(C(=O)c3cc4ccccc4o3)=C(O)C(=O)N2CCCN2CCOCC2)c2ccccc21 (stereo unspecified)	36*	-38	-4	10	-11	1	45*	55*
CSc1ncccc1C(=O)OCc1ccc(C#N)cc1	9.8*	6	2	5	-5	3	15*	20*
Cc1cc(=O)oc2cc(NC(=O)C3COc4ccccc4O3)ccc12 (stereo unspecified)	16*	-36	11	8	19	-2	39*	33*	PG9 bind DR=>67;PGV04 binding DR=i;PG126 DR counter=i
Cc1ccc(S(=O)(=O)c2cn(CC(=O)Nc3ccccc3)c3ccc(F)cc3c2=O)cc1	14*	-46	-8	-3	-3	-1	17*	25*
O=C(Cn1nnc2c(cnn2-c2ccc(F)cc2)c1=O)Nc1ccccc1C(F)(F)F	11*	-3	17	2	-10	-2	14*	20*
O=C(NCc1ccccn1)C1CCN(S(=O)(=O)N2CCCCC2)CC1	8.6*	-10	-4	1	8	-3	8	11*
O=C(c1cc([N+](=O)[O-])ccc1N1CCOCC1)N1CCN(c2ccc([N+](=O)[O-])cc2)CC1	18*	16	3	1	-7	0	7	7	PG9 bind DR=>67;PGV04 binding DR=>67;PG126 DR counter=>67
Cc1cccc(Oc2ccc(NC(=O)c3ccccc3C(=O)O)cc2)c1C	-3	-3	-5	-3	-1	-3	.	.
COc1ccc(-c2cc(C(=O)Nc3cc(C)on3)no2)cc1	2	.	0	2	-1	-2	.	.
CC(C)(C)OC(=O)NC(Cc1ccccc1)C1CC(C#N)C(=O)O1 (stereo unspecified)	.	.	4	.	.	.	.	.
CC1Cc2ccccc2N1C(=O)COC(=O)c1ccc(N(C)C)cc1 (stereo unspecified)	12*	-14	6	1	3	-1	13*	16*
Cn1c(CNC(=O)C2CCCCC2)cc2cc(Cl)ccc21	19*	-30	5	7	6	0	22*	34*
C[C@H](NC(=O)C[C@@H]1CC[C@H]2[C@@H](COC[C@H](O)CN2Cc2ccc(C(F)(F)F)cc2)O1)c1ccccc1	8.8*	.	1	.	4	5	14*	19*
Cc1nc2sccn2c(=O)c1S(=O)(=O)Nc1cccc(Cl)c1C	9.8*	-13	2	-2	6	-1	16*	16*
Fc1ccc(CSc2nsc(SCc3ccc(F)cc3)n2)cc1	-1	10	1	2	1	4	.	.
CCOC(=O)c1sc(=S)[nH]c1C	19*	-7	1	.	7	-5	11*	9	PG9 bind DR=i;PGV04 binding DR=i;PG126 DR counter=i
SMILES	PG9 binder	NR2E3 ag-1	Rev-erbA mod	NR2E3 ag-2	SKN-1 inh	MT1-MMP act inh	PG9 binder conf	PGV04 counter	others
O=C(NC1CCCCN(Cc2cccc(C(F)(F)F)c2)C1=O)c1ccc(Cl)cc1 (stereo unspecified)	.	.	-5	.	.	.	.	.
N#Cc1ccc(S(=O)(=O)N2CCCc3nc(-c4ccc(Br)cc4)ccc32)cc1	-1	.	10	.	.	.	.	.
COc1ccc(-n2nc(C(=O)NCC(=O)N3CCN(c4ccccc4F)CC3)c3ccccc3c2=O)cc1OC	1	0	-5	2	-10	-14	.	.
COc1ccc(CCn2c(SCC(=O)Nc3cc(C)on3)nc3ccsc3c2=O)cc1OC	36*	4	12	1	14	2	46*	56*
O=C(N[C@@H](Cc1cccnc1)C(=O)N1CCC[C@H]1C(=O)NC1CCCC1)C1CCCC1	-1	.	1	.	.	.	.	.
Cc1cc(OCc2nc(-c3cccs3)no2)cc(C)c1Cl	-2	-51	7	5	-1	-2	.	.
O=C(NCc1ccccc1)[C@@H]1CCCN1C(=O)[C@H]1CCCN1C(=O)c1ccccc1	0	.	-5	.	.	.	.	.
CCOC(=O)[C@@]12CCCC3=C1N(CCC3)C(=O)[C@H]2CC(=O)N1CCSCC1	.	.	-1	.	.	.	.	.
S=c1[nH]nc(-c2cccc(Br)c2)o1	27*	-12	-6	13	0	3	28*	39*
Cc1cc(C)c2nc(-c3ccccn3)cc(C(=O)NCCc3ccc(S(N)(=O)=O)cc3)c2c1	30*	-13	8	-6	-8	2	23*	40*
